Results as given in ChEMBL document CHEMBL4334458, “Design, synthesis and antibacterial evaluation of novel 15-membered 11a-azahomoclarithromycin derivatives with the 1, 2, 3-triazole side chain” (Eur J Med Chem, 2019).
≈ marks a conversion by molar mass, not a printed value. Calls of active or inactive are those of the source. No cut-off for these calls is given here.

How the values were obtained:
[1] = test system: Staphylococcus aureus; assay: Antibacterial activity against erythromycin-susceptible Staphylococcus aureus ATCC 25923 incubated for 24 hrs by broth dilution method; assay type: functional; details: ATCC 25923, 24 h
How it was run: (§1)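 CLSI broth microdilution in cation-adjusted Mueller-Hinton broth. Twofold dilutions spanned 0.25–128 or 0.5–256 µg/mL, with CAM and AZM as controls. Log-phase bacteria were added and incubated 24 h at 37 °C. MIC was read by turbidity as the concentration of the last clear well.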

[2] = test system: Streptococcus pyogenes; assay: Antibacterial activity against erythromycin-susceptible Streptococcus pyogenes 1 clinical isolate incubated for 24 hrs by broth dilution method; assay type: functional; how it was run: as §1
[3] = test system: Escherichia coli; assay: Antibacterial activity against penicillin-susceptible Escherichia coli ATCC 25922 incubated for 24 hrs by broth dilution method; assay type: functional; details: ATCC 25922, 24 h; how it was run: as §1
[4] = test system: Pseudomonas aeruginosa; assay: Antibacterial activity against penicillin-susceptible Pseudomonas aeruginosa ATCC 27853 incubated for 24 hrs by broth dilution method; assay type: functional; details: ATCC 27853, 24 h; how it was run: as §1
[5] = test system: Bacillus subtilis; assay: Antibacterial activity against penicillin-susceptible Bacillus subtilis ATCC 9372 incubated for 24 hrs by broth dilution method; assay type: functional; details: ATCC 9372, 24 h; how it was run: as §1
[6] = test system: Staphylococcus aureus; assay: Antibacterial activity against penicillin-resistant Staphylococcus aureus ATCC 31007 incubated for 24 hrs by broth dilution method; assay type: functional; details: ATCC 31007, 24 h
[7] = test system: Staphylococcus aureus; assay: Antibacterial activity against methicillin-resistant Staphylococcus aureus ATCC 43300 incubated for 24 hrs by broth dilution method; assay type: functional; details: ATCC 43300, 24 h
[8] = test system: Streptococcus pneumoniae; assay: Antibacterial activity against erythromycin-resistant Streptococcus pneumoniae B1 expressing the ermB incubated for 24 hrs by broth dilution method; assay type: functional
[9] = test system: Streptococcus pneumoniae; assay: Antibacterial activity against erythromycin-resistant Streptococcus pneumoniae AB11 expressing the ermB and mefA incubated for 24 hrs by broth dilution method; assay type: functional
[10] = test system: Streptococcus pyogenes; assay: Antibacterial activity against erythromycin-resistant Streptococcus pyogenes 2 clinical isolate incubated for 24 hrs by broth dilution method; assay type: functional
[11] = test system: Staphylococcus aureus; assay: Ratio of MIC for CAM to MIC for test compound for antibacterial activity against penicillin-resistant Staphylococcus aureus ATCC 31007 incubated for 24 hrs by broth dilution method; assay type: functional
How it was run: (§2)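 Ratio of clarithromycin MIC to compound MIC. Both MICs come from CLSI broth microdilution in cation-adjusted Mueller-Hinton broth with 2-fold dilutions, log-phase inoculum and 24 h at 37 °C, read by turbidity as the last clear well.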

[12] = test system: Streptococcus pneumoniae; assay: Ratio of MIC for CAM to MIC for test compound for antibacterial activity against erythromycin-resistant Streptococcus pneumoniae AB11 expressing the ermB and mefA incubated for 24 hrs by broth dilution method; assay type: functional; how it was run: as §2
[13] = test system: Streptococcus pyogenes; assay: Ratio of MIC for CAM to MIC for test compound for antibacterial activity against erythromycin-resistant Streptococcus pyogenes 2 clinical isolate incubated for 24 hrs by broth dilution method; assay type: functional; how it was run: as §2
[14] = test system: Staphylococcus aureus; assay: Ratio of MIC for CAM to MIC for test compound for antibacterial activity against methicillin-resistant Staphylococcus aureus ATCC 43300 incubated for 24 hrs by broth dilution method; assay type: functional; how it was run: as §2
[15] = test system: Streptococcus pneumoniae; assay: Ratio of MIC for CAM to MIC for test compound for antibacterial activity against erythromycin-resistant Streptococcus pneumoniae B1 expressing the ermB incubated for 24 hrs by broth dilution method; assay type: functional; how it was run: as §2
[16] = test system: Streptococcus pneumoniae; assay: Bactericidal activity against erythromycin-resistant Streptococcus pneumoniae AB11 expressing the ermB and mefA incubated for 24 hrs followed by re-plating on tryptic soy agar plates for 24 hrs by broth microdilution assay; assay type: functional
How it was run: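 Follows the 24 h, 37 °C CAMH broth microdilution MIC plate; contents of clear wells plated onto tryptic soy agar and incubated 24 h at 37 °C; MBC taken as the lowest concentration giving no colonies.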

[17] = test system: Streptococcus pneumoniae; assay: Ratio of MBC to MIC for erythromycin-resistant Streptococcus pneumoniae AB11 expressing the ermB and mefA; assay type: functional
[18] = test system: Streptococcus pneumoniae; assay: Bactericidal activity against erythromycin-resistant Streptococcus pneumoniae AB11 expressing the ermB and mefA at 1 to 4 times MIC incubated for up to 9 hrs by time-kill curve assay; assay type: functional, organism-based
[19] = test system: Streptococcus pneumoniae; assay: Bacteriostatic activity against erythromycin-resistant Streptococcus pneumoniae AB11 expressing the ermB and mefA at 1 to 4 times MIC incubated for 9 to 24 hrs by time-kill curve assay; assay type: functional, organism-based
[20] = test system: Streptococcus pneumoniae; assay: Bacteriostatic activity against erythromycin-resistant Streptococcus pneumoniae AB11 expressing the ermB and mefA by time-kill curve assay; assay type: functional, organism-based
[21] = Cytotoxicity against human MCF7 cells assessed as viable cells at 64 to 128 ug/ml incubated for 24 hrs by MTT assay relative to control; assay type: cell-based; details: read-out: Activity
How it was run: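 MCF-7 cells were seeded at 10^4 cells/well and allowed to settle overnight. Compound was added for 24 h, with CAM as control and DMSO as vehicle control. MTT (5 mg/mL stock) was then added for 4 h at 37 °C, formazan dissolved in DMSO for 10 min, and absorbance read at 570 nm. Read-out was percent viable cells.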

[22] = test system: Staphylococcus aureus; assay: Bactericidal activity against erythromycin-susceptible Staphylococcus aureus ATCC 25923 incubated for 24 hrs followed by re-plating on tryptic soy agar plates for 24 hrs by broth microdilution assay; assay type: functional; details: ATCC 25923, 24 h
How it was run: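 Built on the broth microdilution MIC set-up (CAMH, 24 h, 37 °C). After 24 h, contents of clear wells were plated on tryptic soy agar and incubated 24 h at 37 °C. MBC was taken as the lowest concentration giving no colonies.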

[23] = test system: Staphylococcus aureus; assay: Ratio of MBC to MIC for erythromycin-susceptible Staphylococcus aureus ATCC 25923; assay type: functional

| SMILES | MIC [1] [mg/L] | MIC [2] [mg/L] | MIC [3] [mg/L] | MIC [4] [mg/L] | MIC [5] [mg/L] | MIC [6] [mg/L] | MIC [7] [mg/L] | MIC [8] [mg/L] | MIC [9] [mg/L] | MIC [10] [mg/L] | Ratio [11] | Ratio [12] | Ratio [13] | MBC [16] [mg/L] | Ratio [17] | MBC [22] [mg/L] | Ratio [23] | other results |
| --- | --- | --- | --- | --- | --- | --- | --- | --- | --- | --- | --- | --- | --- | --- | --- | --- | --- | --- |
| CCCc1ccc(-n2cc(COC[C@@H]3CN(C)C[C@@H](C)[C@@H](O)[C@H](C)C[C@@](C)(OC)[C@H](O[C@@H]4O[C@H](C)C[C@H](N(C)C)[C@H]4O)[C@@H](C)[C@H](O[C@H]4C[C@@](C)(OC)[C@@H](O)[C@H](C)O4)[C@@H](C)C(=O)O3)nn2)cc1 | 4 (≈ 4.28 µM) | 4 (≈ 4.28 µM) | 64 (≈ 68.5 µM) | > 128 | 1 (≈ 1.07 µM) | 32 (≈ 34.3 µM) | 16 (≈ 17.1 µM) | 16 (≈ 17.1 µM) | 8 (≈ 8.56 µM) | 32 (≈ 34.3 µM) | 8 - 16 | 8 - 16 | 8 - 16 | 64 (≈ 68.5 µM) | 8 |  |  | Ratio [14]: 8 - 16; Ratio [15]: 8 - 16 |
| CCCCc1ccc(-c2cn(C[C@@H]3CN(C)C[C@@H](C)[C@@H](O)[C@H](C)C[C@@](C)(OC)[C@H](O[C@@H]4O[C@H](C)C[C@H](N(C)C)[C@H]4O)[C@@H](C)[C@H](O[C@H]4C[C@@](C)(OC)[C@@H](O)[C@H](C)O4)[C@@H](C)C(=O)O3)nn2)cc1 | 8 (≈ 8.71 µM) | 8 (≈ 8.71 µM) | > 128 | > 128 | 32 (≈ 34.8 µM) | 8 (≈ 8.71 µM) | 8 (≈ 8.71 µM) | 64 (≈ 69.7 µM) | 8 (≈ 8.71 µM) | 8 (≈ 8.71 µM) |  |  |  | 64 (≈ 69.7 µM) | 8 |  |  | Activity [18]: Active; Activity [19]: Active; Activity [20]: Dose-dependent effect |
| CO[C@]1(C)C[C@@H](C)[C@H](O)[C@H](C)CN(C)C[C@H](COCc2cn(-c3ccccc3)nn2)OC(=O)[C@H](C)[C@@H](O[C@H]2C[C@@](C)(OC)[C@@H](O)[C@H](C)O2)[C@H](C)[C@H]1O[C@@H]1O[C@H](C)C[C@H](N(C)C)[C@H]1O | ≤ 0.25 | 0.25 (≈ 0.28 µM) | 64 (≈ 71.7 µM) | 16 (≈ 17.9 µM) | ≤ 0.25 | > 256 | > 256 | > 256 | 128 (≈ 143 µM) | 128 (≈ 143 µM) |  |  |  |  |  | 128 (≈ 143 µM) | >512 | viability at 24 h [21]: 60% |
| CO[C@]1(C)C[C@@H](C)[C@H](O)[C@H](C)CN(C)C[C@@H](COCc2cn(-c3ccc(C(C)C)cc3)nn2)OC(=O)[C@H](C)[C@@H](O[C@H]2C[C@@](C)(OC)[C@@H](O)[C@H](C)O2)[C@H](C)[C@H]1O[C@@H]1O[C@H](C)C[C@H](N(C)C)[C@H]1O | 4 (≈ 4.28 µM) | 4 (≈ 4.28 µM) | 64 (≈ 68.5 µM) | 128 (≈ 137 µM) | 1 (≈ 1.07 µM) | 32 (≈ 34.3 µM) | 32 (≈ 34.3 µM) | 16 (≈ 17.1 µM) | 16 (≈ 17.1 µM) | 16 (≈ 17.1 µM) | 8 - 16 | 8 - 16 | 8 - 16 |  |  |  |  | Ratio [14]: 8 - 16; Ratio [15]: 8 - 16 |
| CCCCc1ccc(-c2cn(C[C@H]3COC(=O)[C@H](C)[C@@H](O[C@H]4C[C@@](C)(OC)[C@@H](O)[C@H](C)O4)[C@H](C)[C@@H](O[C@@H]4O[C@H](C)C[C@H](N(C)C)[C@H]4O)[C@](C)(OC)C[C@@H](C)[C@H](O)[C@H](C)CN3C)nn2)cc1 | 16 (≈ 17.4 µM) | 4 (≈ 4.36 µM) | > 128 | > 128 | 8 (≈ 8.71 µM) | 16 (≈ 17.4 µM) | > 256 | > 256 | 16 (≈ 17.4 µM) | 16 (≈ 17.4 µM) | 8 - 16 | 8 - 16 | 8 - 16 |  |  |  |  |  |
| CC[C@H]1OC(=O)[C@H](C)[C@@H](O[C@H]2C[C@@](C)(OC)[C@@H](O)[C@H](C)O2)[C@H](C)[C@@H](O[C@@H]2O[C@H](C)C[C@H](N(C)C)[C@H]2O)[C@](C)(OC)C[C@@H](C)C(=O)[C@H](C)[C@@H](O)[C@]1(C)O [CLARITHROMYCIN] | ≤ 0.25 | ≤ 0.03 | 128 (≈ 171 µM) | 32 (≈ 42.8 µM) | ≤ 0.25 | > 256 | > 256 | > 256 | 128 (≈ 171 µM) | 256 (≈ 342 µM) |  |  |  | 128 (≈ 171 µM) | 1 | 128 (≈ 171 µM) | >512 |  |
| COc1cccc(-n2cc(COC[C@H]3CN(C)C[C@@H](C)[C@@H](O)[C@H](C)C[C@@](C)(OC)[C@H](O[C@@H]4O[C@H](C)C[C@H](N(C)C)[C@H]4O)[C@@H](C)[C@H](O[C@H]4C[C@@](C)(OC)[C@@H](O)[C@H](C)O4)[C@@H](C)C(=O)O3)nn2)c1 | ≤ 0.25 | 0.5 (≈ 0.542 µM) | 64 (≈ 69.4 µM) | 32 (≈ 34.7 µM) | ≤ 0.25 | > 256 | > 256 | > 256 | 128 (≈ 139 µM) | 128 (≈ 139 µM) |  |  |  |  |  | > 128 | >512 | viability at 24 h [21]: 60% |
| COc1ccc(-c2cn(C[C@H]3CN(C)C[C@@H](C)[C@@H](O)[C@H](C)C[C@@](C)(OC)[C@H](O[C@@H]4O[C@H](C)C[C@H](N(C)C)[C@H]4O)[C@@H](C)[C@H](O[C@H]4C[C@@](C)(OC)[C@@H](O)[C@H](C)O4)[C@@H](C)C(=O)O3)nn2)cc1 | 1 (≈ 1.12 µM) | 0.12 (≈ 0.135 µM) | 32 (≈ 35.9 µM) | 64 (≈ 71.7 µM) | 1 (≈ 1.12 µM) | > 256 | > 256 | > 256 | 256 (≈ 287 µM) | 128 (≈ 143 µM) |  |  |  |  |  |  |  |  |
